In one assay the test system is SW-620. Put plainly: Growth inhibition of human SW620 cells assessed as cell growth at 10^-5 M after 48 hrs by sulforhodamine B assay relative to control. The assay is classed as functional. The settings on record: SW-620, 48 h, read-out: Activity. The procedure, abridged:
(§1)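 NCI-60 single-dose screen, 10^-5 M final. Cells grown in RPMI 1640 with 5% FBS and 2 mM L-glutamine, seeded at 5,000–40,000 cells/well by doubling time. Preincubated 24 h at 37°C, 5% CO2. Compound in DMSO, diluted in medium with gentamicin, then 48 h exposure. Fixed with cold TCA, SRB stained, A515 read. Percent growth vs untreated control, time-zero plate corrected.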

Assay [1] in a line: Growth inhibition of human Hs 578T cells assessed as cell growth at 10^-5 M after 48 hrs by sulforhodamine B assay relative to control. The assay is classed as functional. To be noted: read-out: Activity. A digest of the protocol: (§2)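 NCI-60 single-dose screen at 10^-5 M. Cells grown in RPMI 1640 with 5% FBS and 2 mM L-glutamine, plated at 5,000–40,000 cells/well according to doubling time, and preincubated 24 h at 37°C, 5% CO2. Compound dissolved in DMSO and added. Exposure 48 h. Adherent cells fixed with cold TCA (10% final), suspension cells with 16% final TCA. Read-out is 0.4% SRB staining, dye solubilised in 10 mM Tris, absorbance at 515 nm. Percent growth is calculated against the time-zero plate and untreated control.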

For a further assay, the system named is MDA-MB-231. The experiment in a line: Growth inhibition of human MDA-MB-231 cells assessed as cell growth at 10^-5 M after 48 hrs by sulforhodamine B assay relative to control. The assay is classed as functional. To be noted: MDA-MB-231, 48 h, read-out: Activity. The procedure, abridged:
as §2

The next assay deals with HOP-92. Put plainly: Growth inhibition of human HOP92 cells assessed as cell growth at 10^-5 M after 48 hrs by sulforhodamine B assay relative to control. The settings on record: HOP-92, 48 h, read-out: Activity. It counts as functional. The procedure, abridged:
as §2

The subject of a further assay is PC-3. Put plainly: Growth inhibition of human PC3 cells assessed as cell growth at 10^-5 M after 48 hrs by sulforhodamine B assay relative to control. It counts as functional. To be noted: PC-3, 48 h, read-out: Activity. The procedure, abridged:
as §2

A further assay relates to TK-10. The experiment in a line: Growth inhibition of human TK10 cells assessed as cell growth at 10^-5 M after 48 hrs by sulforhodamine B assay relative to control. It counts as functional. To be noted: TK-10, 48 h, read-out: Activity. The procedure, abridged: as §1
A further assay deals with UACC-62. Put plainly: Growth inhibition of human UACC62 cells assessed as cell growth at 10^-5 M after 48 hrs by sulforhodamine B assay relative to control. It counts as functional. To be noted: UACC-62, 48 h, read-out: Activity. A digest of the protocol: as §1
For a further assay, the system named is MDA-MB-468. Put plainly: Growth inhibition of human MDA-MB-468 cells assessed as cell growth at 10^-5 M after 48 hrs by sulforhodamine B assay relative to control. It counts as functional. To be noted: MDA-MB-468, 48 h, read-out: Activity. A digest of the protocol:
as §2

In a further assay the test system is HCT-116. Put plainly: Growth inhibition of human HCT116 cells assessed as cell growth at 10^-5 M after 48 hrs by sulforhodamine B assay relative to control. It counts as functional. To be noted: HCT-116, 48 h, read-out: Activity. The procedure, abridged: as §2
The next assay relates to CAKI-1. Put plainly: Growth inhibition of human CAKI-1 cells assessed as cell growth at 10^-5 M after 48 hrs by sulforhodamine B assay relative to control. The assay is classed as functional. To be noted: CAKI-1, 48 h, read-out: Activity. A digest of the protocol:
as §2

Assay [2] addresses Proto-oncogene tyrosine-protein kinase Src (Homo sapiens, UniProt P12931). Put plainly: Inhibition of human SRC.
For a further assay, the system named is RXF 393. The experiment in a line: Growth inhibition of human RXF393 cells assessed as cell growth at 10^-5 M after 48 hrs by sulforhodamine B assay relative to control. It counts as functional. The settings on record: RXF 393, 48 h, read-out: Activity. A digest of the protocol:
as §2

The target of assay [3] is T1, Leukotriene A-4 hydrolase (Homo sapiens, UniProt P09960).
T1 sequence (P09960 whole entry): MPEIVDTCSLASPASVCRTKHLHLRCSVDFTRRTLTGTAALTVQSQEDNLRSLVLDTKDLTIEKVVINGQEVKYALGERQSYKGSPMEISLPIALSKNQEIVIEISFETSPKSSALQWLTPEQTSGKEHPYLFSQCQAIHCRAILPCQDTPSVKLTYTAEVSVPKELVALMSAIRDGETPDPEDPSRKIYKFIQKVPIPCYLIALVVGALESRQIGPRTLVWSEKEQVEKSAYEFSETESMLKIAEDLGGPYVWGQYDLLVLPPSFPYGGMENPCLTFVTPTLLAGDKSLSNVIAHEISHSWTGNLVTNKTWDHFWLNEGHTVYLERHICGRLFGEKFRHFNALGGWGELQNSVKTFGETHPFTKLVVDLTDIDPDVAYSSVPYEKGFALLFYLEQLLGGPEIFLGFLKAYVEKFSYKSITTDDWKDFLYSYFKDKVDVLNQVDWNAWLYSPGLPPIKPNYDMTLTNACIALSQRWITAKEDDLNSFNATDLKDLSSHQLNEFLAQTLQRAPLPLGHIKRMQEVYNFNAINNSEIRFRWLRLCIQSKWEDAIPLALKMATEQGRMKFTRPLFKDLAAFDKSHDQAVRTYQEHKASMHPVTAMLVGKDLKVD
The experiment in a line: Inhibition of human leukotriene A-4 hydrolase.

The test system of a further assay is SK-MEL-28. Put plainly: Growth inhibition of human SK-MEL-28 cells assessed as cell growth at 10^-5 M after 48 hrs by sulforhodamine B assay relative to control. The assay is classed as functional. The settings on record: SK-MEL-28, 48 h, read-out: Activity. A digest of the protocol:
as §2

A further assay relates to COLO 205. Put plainly: Growth inhibition of human COLO205 cells assessed as cell growth at 10^-5 M after 48 hrs by sulforhodamine B assay relative to control. The settings on record: COLO 205, 48 h, read-out: Activity. The assay is classed as functional. The procedure, abridged: as §2
The next assay has as its system LOX IMVI. Put plainly: Growth inhibition of human LOXIMVI cells assessed as cell growth at 10^-5 M after 48 hrs by sulforhodamine B assay relative to control. The assay is classed as functional. The settings on record: read-out: Activity. The procedure, abridged: as §2
Another assay relates to U-251. Put plainly: Growth inhibition of human U251 cells assessed as cell growth at 10^-5 M after 48 hrs by sulforhodamine B assay relative to control. The assay is classed as functional. The settings on record: U-251, 48 h, read-out: Activity. A digest of the protocol:
as §1

The test system of another assay is KM12. The experiment in a line: Growth inhibition of human KM12 cells assessed as cell growth at 10^-5 M after 48 hrs by sulforhodamine B assay relative to control. It counts as functional. The settings on record: KM12, 48 h, read-out: Activity. A digest of the protocol:
as §2

The next assay deals with MDA-MB-435. Put plainly: Growth inhibition of human MDA-MB-435 cells assessed as cell growth at 10^-5 M after 48 hrs by sulforhodamine B assay relative to control. To be noted: MDA-MB-435, 48 h, read-out: Activity. The assay is classed as functional. The procedure, abridged: as §2
A further assay deals with NCI-H460. The experiment in a line: Growth inhibition of human NCI-H460 cells assessed as cell growth at 10^-5 M after 48 hrs by sulforhodamine B assay relative to control. The settings on record: NCI-H460, 48 h, read-out: Activity. It counts as functional. A digest of the protocol:
as §2

For the next assay, the system named is UO-31. Put plainly: Growth inhibition of human UO31 cells assessed as cell growth at 10^-5 M after 48 hrs by sulforhodamine B assay relative to control. It counts as functional. The settings on record: UO-31, 48 h, read-out: Activity. The procedure, abridged: as §1
In a further assay the test system is SNB-19. Put plainly: Growth inhibition of human SNB19 cells assessed as cell growth at 10^-5 M after 48 hrs by sulforhodamine B assay relative to control. To be noted: SNB-19, 48 h, read-out: Activity. It counts as functional. The procedure, abridged: as §2
The next assay relates to DU-145. Put plainly: Growth inhibition of human DU145 cells assessed as cell growth at 10^-5 M after 48 hrs by sulforhodamine B assay relative to control. It counts as functional. The settings on record: DU-145, 48 h, read-out: Activity. The procedure, abridged: as §2

Chain of Proto-oncogene tyrosine-protein kinase Src (P12931 2-536 limits assumed): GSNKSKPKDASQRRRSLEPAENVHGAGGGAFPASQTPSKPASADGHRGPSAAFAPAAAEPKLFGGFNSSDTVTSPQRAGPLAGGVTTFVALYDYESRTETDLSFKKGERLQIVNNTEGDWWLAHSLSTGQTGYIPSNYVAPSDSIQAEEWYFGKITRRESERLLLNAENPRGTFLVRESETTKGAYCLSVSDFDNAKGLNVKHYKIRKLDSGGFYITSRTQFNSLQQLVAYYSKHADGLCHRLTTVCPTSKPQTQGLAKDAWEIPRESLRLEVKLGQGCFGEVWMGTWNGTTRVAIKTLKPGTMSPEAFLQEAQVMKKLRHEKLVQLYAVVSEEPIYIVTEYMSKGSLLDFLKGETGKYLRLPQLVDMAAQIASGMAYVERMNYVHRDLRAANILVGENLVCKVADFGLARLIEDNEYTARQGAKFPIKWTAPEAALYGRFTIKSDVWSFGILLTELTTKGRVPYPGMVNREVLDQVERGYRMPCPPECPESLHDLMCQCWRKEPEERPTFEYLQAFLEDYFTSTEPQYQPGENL

On to `N=c1scc(-c2ccccc2)n1CC(=O)N1CCOCC1`, for which the growth at 10 µM is 98% in the assay with SW-620; 101% in assay [1]; 95.1% in the assay on MDA-MB-231; 70% in the assay with HOP-92; 81.3% with PC-3; 132% in the assay with TK-10. For the same compound, the growth at 10 µM stood at 92.5% in the assay with UACC-62; 98.4% with MDA-MB-468; 98.6% in the assay on HCT-116; 76.2% with CAKI-1; 98.7% in the assay with RXF 393; 112% in the assay with SK-MEL-28. Further, the growth at 10 µM with COLO 205 was 107%; in the assay with LOX IMVI it was 92%; in the assay with U-251 it was 95.1%; in the assay with KM12, 103%; in the assay with MDA-MB-435, 101%; in the assay with NCI-H460 it was 105%. The results for the growth at 10 µM in the assay with UO-31, in the assay on SNB-19 and with DU-145 were 58%, 98.3% and 107%, respectively. The results for the inhibition constant (Ki) in assay [2] and in [3] were 20.2 µM and 8.65 µM, respectively.

On to `N=c1scc(-c2ccc(Cl)cc2)n1CC(=O)N1CCOCC1`, for which the growth at 10 µM turned out to be 103% in the assay with SW-620; 105% in [1]; 97.5% in the assay with MDA-MB-231; 81.8% with HOP-92; 79.2% with PC-3; 85.9% in the assay on TK-10. Also, the growth at 10 µM with UACC-62 worked out at 83.2%; with MDA-MB-468 it was 95.5%; with HCT-116 it was 87.4%; in the assay with CAKI-1, 84.4%; in the assay on RXF 393, 110%; with SK-MEL-28, 97.1%. The growth at 10 µM is 101% in the assay on COLO 205; 97.9% with LOX IMVI; 88.3% in the assay on U-251; 106% in the assay with KM12; 84.6% with MDA-MB-435; 99.3% in the assay on NCI-H460. For the same compound, the growth at 10 µM in the assay on UO-31 was determined as 86.1%; in the assay with SNB-19 it was 91.2%; in the assay on DU-145, 104%. Besides, the Ki is 16.7 µM in [2] and 1.06 µM in assay [3].

The record behind these values is ChEMBL document CHEMBL2434944, “Novel acetamidothiazole derivatives: synthesis and in vitro anticancer evaluation” (Eur J Med Chem, 2013).
